# Legend:
# [1] = test system: RAW 264.7 murine macrophage‐like cells; experiment: EZ-Cytox cell viability assay with RSL3 co-treatment; type: cell-based; conditions: RSL3 1 µM + DMSO, 24 h, EZ-Cytox (WST), n = 3
# Method in brief: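 RAW 264.7 murine macrophage-like cells were co-treated for 24 h with RSL3 (1 µM) plus test compound. The screen used 10 µM, and dose-response used 0.3–20 µM on a log scale. Viability was read by EZ-Cytox and normalized to DMSO. Mean ± SD, n = 3.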
# HeLa cells = experiment: Lipid peroxidation, fluorescence imaging with BODIPY 665/676; type: cell-based, human; conditions: RSL3 1 µM, 3 h, BODIPY 665/676 imaging
# Method in brief: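 HeLa cells were treated for 3 h with DMSO, test compound (40 µM), RSL3 (1 µM) or both. They were then stained for 0.5 h with Hoechst 33342 (2 µg/ml) and BODIPY 665/676 (5 µM). Cells were imaged by fluorescence, and BODIPY intensity was quantified relative to DMSO-treated cells. Mean ± SD, n = 21; one-way ANOVA.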
# RAW 264.7 cells [2] = experiment: Lipid peroxidation, flow cytometry with BODIPY 665/676; type: cell-based, murine; conditions: RSL3 1 µM, 4 h, BODIPY 665/676 flow cytometry
# Method in brief: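 RAW 264.7 cells were treated for 4 h with DMSO, RSL3 (1 µM) or test compound plus RSL3. They were then stained with BODIPY 665/676 for 0.5 h. Mean fluorescence intensity was read by flow cytometry. Mean ± SD, n = 3; one-way ANOVA.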
# RAW 264.7 cells [3] = conditions: read-out: EC50 (ferroptosis inhibition); in RAW 264.7 cells; cited from earlier work
# [4] = macrocyclic analog of crizotinib; cited from earlier work
smiles,measurement,setting,value
"COC(=O)c1ccc([C@H]2c3[nH]c4ccccc4c3C[C@H](C(=O)OC)N2C(=O)CCl)cc1 [RSL3, RAS‐selective lethal 3]",Cell viability with RSL3 alone,[1],18%
same,"Lipid peroxide level (imaging), RSL3 alone",HeLa cells,markedly increased lipid peroxide levels
same,"Lipid peroxide level (flow cytometry), RSL3 alone",RAW 264.7 cells [2],markedly increased lipid peroxide levels
CCOC(=O)c1ccc(NC2CCCCC2)c(N)c1 [ferrostatin‐1],EC50,RAW 264.7 cells [3],40 ± 4 nM
C[C@H]1Oc2cc(cnc2N)-c2c(nn(C)c2C#N)CN(C)C(=O)c2ccc(F)cc21 [lorlatinib],Potency increase through macrocyclization,[4],~80 fold

# — PMC12707352 (Angewandte Chemie (International Ed. in English), 2025)
